ChEMBL document CHEMBL1128573, “Synthesis and in vitro evaluation of 4-substituted N-(1,1-dimethylethyl)-3-oxo-4-androstene-17 beta-carboxamides as 5 alpha-reductase inhibitors and antiandrogens” (J Med Chem, 1995)

Molecular target: T1, 3-oxo-5-alpha-steroid 4-dehydrogenase 2 (Homo sapiens, UniProt P31213)
T1 sequence (P31213 whole entry): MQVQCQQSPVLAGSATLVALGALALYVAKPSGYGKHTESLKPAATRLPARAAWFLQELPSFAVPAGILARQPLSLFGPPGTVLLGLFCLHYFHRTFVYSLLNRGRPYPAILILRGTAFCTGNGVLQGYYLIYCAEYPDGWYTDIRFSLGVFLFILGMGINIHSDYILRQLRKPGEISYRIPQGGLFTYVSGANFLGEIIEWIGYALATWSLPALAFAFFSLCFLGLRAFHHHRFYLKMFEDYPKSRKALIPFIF
Test: In vitro inhibition of human Steroid 5-alpha-reductase type 2 in transfected SW-13 cells using [3H]- delta4-Androstenedione as substrate; NA is not active
Format: cell-based
Conditions: not given; call rule not given here
In short: (§1)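 Homogenate of SW-13 cells transfected with human type II cDNA. Compounds diluted in 50 mM Tris-HCl pH 7.5, 20% glycerol, 1 mM EDTA, first screened at 1 and 0.1 μM. Those reaching 50% inhibition at 1 μM were run at 12 levels, 0.1–1000 nM. Incubated with 5 nM [3H]androstenedione and 500 μM NADPH, 60 min, 37 °C. Ether extraction, TLC, androstanedione radioactivity as % of control.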

For `CC(C)(O)C(=O)Nc1ccc([N+](=O)[O-])c(C(F)(F)F)c1` [HYDROXYFLUTAMIDE], the IC50 was “Not Active”.

Molecular target: T2, 3-oxo-5-alpha-steroid 4-dehydrogenase 1 (Homo sapiens, UniProt P18405)
T2 sequence (P18405 whole entry): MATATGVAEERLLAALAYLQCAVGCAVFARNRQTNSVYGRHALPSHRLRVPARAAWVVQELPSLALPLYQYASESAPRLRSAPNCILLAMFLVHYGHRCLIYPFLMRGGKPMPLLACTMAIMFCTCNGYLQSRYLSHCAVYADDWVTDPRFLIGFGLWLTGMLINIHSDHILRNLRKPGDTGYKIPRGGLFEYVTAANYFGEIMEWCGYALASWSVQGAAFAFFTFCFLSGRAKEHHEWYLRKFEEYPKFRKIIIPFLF
Test: In vitro inhibition of human Steroid 5-alpha-reductase type I in transfected 293 cells using [3H]- delta4-Androstenedione as substrate
Format: cell-based, HEK293
Conditions: not given
In short: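 Homogenate of 293 cells transfected with human type 1 5α-reductase cDNA was used as enzyme. Compounds were dissolved in ethanol and diluted in 50 mM Tris-HCl pH 7.5 with 20% glycerol and 1 mM EDTA. They were screened at 1 and 0.1 μM; those giving ≥50% inhibition at 1 μM were tested at 12 concentrations from 0.1 to 1000 nM. Incubation used [3H]androstenedione and 500 μM NADPH for 60 min at 37 °C, followed by ether extraction, TLC, and counting of androstanedione as % of control.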

`CC(C)(C)NC(=O)[C@H]1CC[C@H]2[C@@H]3CC[C@H]4NC(=O)C=C[C@]4(C)[C@H]3CC[C@]12C` [FINASTERIDE] gave an IC50 of 218 nM.

Molecular target: T2, 3-oxo-5-alpha-steroid 4-dehydrogenase 1
Test: In vitro inhibition of human Steroid 5-alpha-reductase type I in transfected 293 cells using [3H]- delta4-Androstenedione as substrate; NA is not active
Format: cell-based
Conditions: hek293
In short: as §1, with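 “of 293” for “of SW-13”, “type 1” for “type II”, “with 1” for “with 5”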

For `CC(C)(O)C(=O)Nc1ccc([N+](=O)[O-])c(C(F)(F)F)c1` [HYDROXYFLUTAMIDE], the IC50 was “Not Active”.

Tested on: not listed separately
Test: In vitro inhibition of 5-alpha-dihydrotestosterone stimulated shionogi cell proliferation; NA is not active
Format: functional, Mus musculus
Conditions: not given
In short: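 Shionogi mouse mammary carcinoma clone SEM-107 (passage 23), plated at 17400 cells/mL in MEM with 2% charcoal-treated FCS. Grown 13 days with medium changed every 3–4 days. Methanol-fixed, DNA content measured. IC50 by weighted iterative nonlinear least-squares regression; means ± SEM.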

For `[3H]C1CC2=CC(=O)CC[C@]2(C)[C@H]2CC[C@]3(C)C(=O)CC[C@H]3[C@H]12` (stereo partly specified), the IC50 was “Not Active”.
For `CC(C)(C)NC(=O)[C@H]1CC[C@H]2[C@@H]3CC[C@H]4NC(=O)C=C[C@]4(C)[C@H]3CC[C@]12C` [FINASTERIDE], the IC50 was “Not Active”.

Molecular target: T1, 3-oxo-5-alpha-steroid 4-dehydrogenase 2
Test: In vitro inhibition of human Steroid 5-alpha-reductase type 2 in transfected SW-13 cells using [3H]- delta4-Androstenedione as substrate
Format: cell-based
Conditions: not given
In short: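 Homogenate of SW-13 cells transfected with human type II cDNA was the enzyme source. Compounds in ethanol were diluted in 50 mM Tris-HCl pH 7.5 with 20% glycerol and 1 mM EDTA. They were screened at 1 and 0.1 μM; those giving ≥50% inhibition at 1 μM were run at 12 concentrations, 0.1–1000 nM. Reactions used [3H]androstenedione and 500 μM NADPH for 60 min at 37 °C. Steroids were ether-extracted and TLC-separated, and androstanedione radioactivity was expressed as % of control.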

Going from `[3H]C1CC2=CC(=O)CC[C@]2(C)[C@H]2CC[C@]3(C)C(=O)CC[C@H]3[C@H]12` (stereo partly specified) to `CC(C)(C)NC(=O)[C@H]1CCC2C3CCC4=C(S)C(=O)CC[C@]4(C)C3CC[C@@]21C` (stereo partly specified), the IC50 rises from 83.9 nM to 437 nM (5.2-fold). The first is the more potent here.

Compared with `CC(C)(C)NC(=O)[C@H]1CCC2C3CCC4=C(Cl)C(=O)CC[C@]4(C)C3CC[C@@]21C` (stereo partly specified), `CC(C)(C)NC(=O)[C@H]1CCC2C3CCC4=C(Br)C(=O)CC[C@]4(C)C3CC[C@@]21C` (stereo partly specified) is 2-fold higher in IC50: 192 nM for the first, 387 nM for the second. The first is the more potent here.

Compared with `CC(C)(C)NC(=O)[C@H]1CCC2C3CCC4=C(O)C(=O)CC[C@]4(C)C3CC[C@@]21C` (stereo partly specified), `CC(C)(C)NC(=O)[C@H]1CC[C@H]2[C@@H]3CC[C@H]4NC(=O)C=C[C@]4(C)[C@H]3CC[C@]12C` [FINASTERIDE] is 20-fold lower in IC50: 172 nM for the first, 8.47 nM for the second.

Tested on: not listed separately
Test: In vitro inhibition of 5-alpha-dihydrotestosterone stimulated shionogi cell proliferation.
Format: functional
Conditions: Mus musculus
In short: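 Androgen-sensitive Shionogi mouse mammary carcinoma clone SEM-107 (passage 23) plated at 17400 cells/mL in MEM with 2% dextran-charcoal-treated FCS. Cells grew 13 days with medium changes every 3–4 days, then were methanol-fixed. DNA content was measured, and IC50 was fitted by weighted iterative nonlinear least squares.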

Compared with `CC(C)(C)NC(=O)[C@H]1CCC2C3CCC4=C(S)C(=O)CC[C@]4(C)C3CC[C@@]21C` (stereo partly specified), `CC(C)(C)NC(=O)[C@H]1CCC2C3CCC4=C(Cl)C(=O)CC[C@]4(C)C3CC[C@@]21C` (stereo partly specified) is 1.6-fold lower in IC50: 279 nM for the first, 170 nM for the second. The second is the more potent here.

`CC(C)(C)NC(=O)[C@H]1CCC2C3CCC4=C(Br)C(=O)CC[C@]4(C)C3CC[C@@]21C` (stereo partly specified) and `CC(C)(C)NC(=O)[C@H]1CCC2C3CCC4=C(O)C(=O)CC[C@]4(C)C3CC[C@@]21C` (stereo partly specified) are within 1.5-fold of each other in IC50: 184 nM for the first, 242 nM for the second.

With `CC(C)(O)C(=O)Nc1ccc([N+](=O)[O-])c(C(F)(F)F)c1` [HYDROXYFLUTAMIDE] the IC50 was 117 nM.

Molecular target: T2, 3-oxo-5-alpha-steroid 4-dehydrogenase 1
Test: In vitro inhibition of human tSteroid 5-alpha-reductase type I in transfected 293 cells using [3H]- delta4-Androstenedione as substrate.
Format: cell-based, HEK293
Conditions: not given
In short: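 Homogenate of 293 cells transfected with human type 1 cDNA was the enzyme source. Compounds in ethanol were diluted in 50 mM Tris-HCl pH 7.5 with 20% glycerol and 1 mM EDTA. Screening was at 1 and 0.1 μM, with 12-point IC50 curves (0.1–1000 nM) for actives. Reactions used [3H]androstenedione and 500 μM NADPH for 60 min at 37 °C, followed by ether extraction, TLC and counting of androstanedione as % of control.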

Going from `[3H]C1CC2=CC(=O)CC[C@]2(C)[C@H]2CC[C@]3(C)C(=O)CC[C@H]3[C@H]12` (stereo partly specified) to `CC(C)(C)NC(=O)[C@H]1CCC2C3CCC4=C(S)C(=O)CC[C@]4(C)C3CC[C@@]21C` (stereo partly specified), the IC50 falls from 2700 nM to 709 nM (3.8-fold). The second is the more potent here.

First: CC(C)(C)NC(=O)[C@H]1CCC2C3CCC4=C(Cl)C(=O)CC[C@]4(C)C3CC[C@@]21C (stereo partly specified)
Second: CC(C)(C)NC(=O)[C@H]1CCC2C3CCC4=C(Br)C(=O)CC[C@]4(C)C3CC[C@@]21C (stereo partly specified)
The IC50 of the first is higher: > 1000 nM for the first, 981 nM for the second. The second is the more potent here.

In the case of `CC(C)(C)NC(=O)[C@H]1CCC2C3CCC4=C(O)C(=O)CC[C@]4(C)C3CC[C@@]21C` (stereo partly specified), the IC50 is reported as > 1000 nM.
